Measured values: ChEMBL document CHEMBL4725436, “Gibberellin JRA-003: A Selective Inhibitor of Nuclear Translocation of IKKα” (ACS Med Chem Lett, 2020)
Activity calls are given as the source filed them. The rule behind the calls is not given here.

How the values were obtained:
[1] = molecular target: T1, Inhibitor of nuclear factor kappa-B kinase subunit alpha (Homo sapiens) (UniProt O15111); assay: Inhibition of JRA-031 binding to IKKalpha in TNF-alpha-stimulated human HEK293T cells at 1 uM pretreated with compound for 1 hr followed by labeling with JRA-031 for 1 hr followed by stimulation with TNF-alpha for 1 hr by pull down based mass spectrometry; assay type: cell-based; details: HEK-293T
T1 sequence (whole entry): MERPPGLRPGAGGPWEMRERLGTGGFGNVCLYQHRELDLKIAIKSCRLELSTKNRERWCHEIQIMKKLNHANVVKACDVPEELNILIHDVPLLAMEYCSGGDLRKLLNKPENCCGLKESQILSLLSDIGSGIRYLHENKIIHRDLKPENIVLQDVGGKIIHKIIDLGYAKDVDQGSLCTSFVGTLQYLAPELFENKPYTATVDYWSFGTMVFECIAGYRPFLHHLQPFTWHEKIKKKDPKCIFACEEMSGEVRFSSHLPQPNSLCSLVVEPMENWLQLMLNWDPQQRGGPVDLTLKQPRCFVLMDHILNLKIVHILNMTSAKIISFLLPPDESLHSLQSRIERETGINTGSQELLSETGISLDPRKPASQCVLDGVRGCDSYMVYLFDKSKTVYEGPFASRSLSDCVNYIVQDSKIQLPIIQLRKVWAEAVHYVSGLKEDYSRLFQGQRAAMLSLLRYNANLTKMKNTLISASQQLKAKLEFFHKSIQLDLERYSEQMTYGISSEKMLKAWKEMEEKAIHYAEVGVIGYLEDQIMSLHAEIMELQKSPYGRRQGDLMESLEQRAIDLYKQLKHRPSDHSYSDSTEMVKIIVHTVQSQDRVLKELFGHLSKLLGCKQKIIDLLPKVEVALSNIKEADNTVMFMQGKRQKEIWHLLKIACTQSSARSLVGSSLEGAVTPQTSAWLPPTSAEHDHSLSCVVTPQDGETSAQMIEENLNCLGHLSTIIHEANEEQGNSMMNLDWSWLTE

[2] = Selectivity index, ratio of IC50 for human Hs888lu cells to EC50 for human HS578T cells measured after 24 hrs by CellTiter-Glo luminescent assay
Procedure, shortened: (§1)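 High-throughput viability screen of test agents across a panel of 22 cancerous and noncancerous human cell lines. Viability was read by CellTiter-Glo luminescence.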

[3] = Selectivity index, ratio of IC50 for human Hs578Bst cells to EC50 for human HCC1599 cells measured after 24 hrs by CellTiter-Glo luminescent assay; assay type: toxicity; details: Hs578Bst cells (IC50) versus HCC1599 cells (EC50); procedure, shortened: as §1
[4] = Selectivity index, ratio of IC50 for human Hs578Bst cells to EC50 for human RC-K8 cells measured after 24 hrs by CellTiter-Glo luminescent assay; assay type: toxicity; details: Hs578Bst cells (IC50) versus RC-K8 cells (EC50); procedure, shortened: as §1
[5] = Inhibition of IKKalpha/IKKbeta in human HEK293T cells transfected with firefly luciferase gene assessed as inhibition of IL-1 beta-stimulated NF-kappaB signalling preincubated for 1 hr followed by IL-1 beta stimulation measured after 3 hrs by luciferase reporter gene assay; assay type: cell-based; details: HEK-293T
[6] = test system: SUD4; assay: Cytotoxicity against human SU-DHL-4 cells assessed as reduction in cell viability measured after 24 hrs by CellTiter-Glo luminescent assay; assay type: functional, cell-based; details: SU-DHL-4, 24 h; procedure, shortened: as §1
[7] = Selectivity index, ratio of IC50 for human Hs888Lu cells to EC50 for human CA46 cells measured after 24 hrs by CellTiter-Glo luminescent assay; assay type: toxicity; details: Hs888Lu cells (IC50) versus CA46 cells (EC50); procedure, shortened: as §1
[8] = test system: Hs-578T; assay: Cytotoxicity against human Hs-578T cells assessed as reduction in cell viability measured after 24 hrs by CellTiter-Glo luminescent assay; assay type: functional, cell-based; procedure, shortened: as §1
[9] = Cytotoxicity against human Hs895T cells assessed as reduction in cell viability measured after 24 hrs by CellTiter-Glo luminescent assay; assay type: functional, cell-based; procedure, shortened: as §1
[10] = Selectivity index, ratio of IC50 for human Hs895SK cells to EC50 for human HS578T cells measured after 24 hrs by CellTiter-Glo luminescent assay; assay type: toxicity; details: Hs895SK cells (IC50) versus HS578T cells (EC50); procedure, shortened: as §1
[11] = test system: NCI-H446; assay: Cytotoxicity against human NCI-H446 cells assessed as reduction in cell viability measured after 24 hrs by CellTiter-Glo luminescent assay; assay type: functional, cell-based; details: NCI-H446, 24 h; procedure, shortened: as §1
[12] = molecular target: T2, Inhibitor of nuclear factor kappa-B kinase subunit beta (Homo sapiens) (UniProt O14920); assay: Inhibition of IKK beta nuclear translocation in human HEK-293T cells assessed as reduction in IKK beta level in nucleus at 15 uM pretreated with compound for 1 hr followed by stimulation with IL-1 beta for 3 hrs by western blot analysis; assay type: subcellular
T2 sequence (whole entry): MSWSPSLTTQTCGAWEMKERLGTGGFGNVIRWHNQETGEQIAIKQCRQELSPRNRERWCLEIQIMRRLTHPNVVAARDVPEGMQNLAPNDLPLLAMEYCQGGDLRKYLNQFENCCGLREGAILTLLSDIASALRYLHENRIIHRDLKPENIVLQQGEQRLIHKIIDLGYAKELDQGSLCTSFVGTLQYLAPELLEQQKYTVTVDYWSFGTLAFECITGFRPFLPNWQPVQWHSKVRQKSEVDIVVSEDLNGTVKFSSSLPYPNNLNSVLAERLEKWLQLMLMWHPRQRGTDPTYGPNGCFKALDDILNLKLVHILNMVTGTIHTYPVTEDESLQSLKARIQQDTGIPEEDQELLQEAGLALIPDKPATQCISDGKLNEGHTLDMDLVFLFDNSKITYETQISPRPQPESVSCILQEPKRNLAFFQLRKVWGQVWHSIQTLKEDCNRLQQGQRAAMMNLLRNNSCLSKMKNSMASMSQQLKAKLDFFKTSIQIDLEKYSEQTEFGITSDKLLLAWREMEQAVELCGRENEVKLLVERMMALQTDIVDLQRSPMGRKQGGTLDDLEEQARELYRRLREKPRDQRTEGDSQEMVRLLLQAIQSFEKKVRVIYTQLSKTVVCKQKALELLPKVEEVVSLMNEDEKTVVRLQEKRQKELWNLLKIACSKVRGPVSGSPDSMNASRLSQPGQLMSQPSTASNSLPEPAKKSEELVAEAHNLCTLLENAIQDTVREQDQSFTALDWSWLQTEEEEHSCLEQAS
Procedure, shortened: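 HEK 293T cells were pretreated with vehicle or test agent, then stimulated with IL-1β (or vehicle). Cells were lysed and nuclei separated, and the cytosolic and nuclear fractions were each probed for IKKα and IKKβ by Western blotting.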

[13] = Selectivity index, ratio of IC50 for human Hs895SK cells to EC50 for human HCC1599 cells measured after 24 hrs by CellTiter-Glo luminescent assay; assay type: toxicity; details: Hs895SK cells (IC50) versus HCC1599 cells (EC50); procedure, shortened: as §1
[14] = Selectivity index, ratio of IC50 for human Hs578Bst cells to EC50 for human SU-DHL-4 cells measured after 24 hrs by CellTiter-Glo luminescent assay; assay type: toxicity; details: Hs578Bst cells (IC50) versus SU-DHL-4 cells (EC50); procedure, shortened: as §1
[15] = Selectivity index, ratio of IC50 for human HS895SK cells to EC50 for human SU-DHL-4 cells measured after 24 hrs by CellTiter-Glo luminescent assay; procedure, shortened: as §1

inhibition [1]: Active | IC50 [5]: 6 µM | inhibition [12]: Active
Compound: C=C1C[C@]23C[C@@]1(O)CC[C@H]2[C@@]12C=CC(=O)[C@@](C)(C(=O)O1)[C@H]2[C@@H]3C(=O)OC
Ratio IC50/EC50 [2]: > 500 | selectivity ratio at 24 h [3]: 500 | selectivity ratio at 24 h [4]: 500 | EC50 [6]: < 0.04 µM | selectivity ratio at 24 h [7]: 500 | EC50 [8]: < 0.04 µM | EC50 [9]: 9.2 µM | selectivity ratio at 24 h [10]: > 500 | EC50 [11]: 0.061 µM | selectivity ratio at 24 h [13]: 500 | selectivity ratio at 24 h [14]: 500 | Ratio IC50/EC50 [15]: 500
